{"source": "paper PMC2692502", "about": "(Journal of Antimicrobial Chemotherapy, 2009)", "key": {"[1]": {"assay": "Study 2: single- and multiple-dose pharmacokinetics of the 2 min iv injection", "assay_type": "in vivo, human", "details": "for Ratio of 6 mg/kg:4 mg/kg daptomycin (95% CI), AUC0–tau (dose-normalized) / Ratio of 6 mg/kg:4 mg/kg daptomycin (95% CI), Ae0–tau (dose-normalized), cumulative amount of unchanged daptomycin excreted in urine / Ratio of 6 mg/kg:4 mg/kg daptomycin (95% CI), CL / Ratio of 6 mg/kg:4 mg/kg daptomycin (95% CI), Cmax (dose-normalized): 6 mg/kg n = 12, 4 mg/kg n = 8, 2 min iv injection; for clearance: CL; for Tmax: median (range); for Vd: V; for dose excreted: urine", "how_it_was_run": "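Healthy adults were randomized single-blind to 6 or 4 mg/kg test compound or placebo as a 2 min peripheral iv injection by syringe driver, once daily for 7 days. Heparinized blood was drawn on days 1 and 7, from predose to 24 h after injection start, plus 36 and 48 h on day 7. Total plasma drug was measured by HPLC (LLOQ 3 mg/L). Non-compartmental analysis gave AUC by the trapezoidal rule and CL, reported as arithmetic means.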"}, "[2]": {"assay": "Study 2: safety and tolerability", "assay_type": "in vivo, human", "how_it_was_run": "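Healthy adults (24 enrolled) were randomized 3:2:1 in a single-blind, placebo-controlled, parallel-group design. Groups received test compound 6 mg/kg, 4 mg/kg or placebo as a 2 min peripheral iv injection by syringe driver, once daily for 7 days. All subjects entered the safety analysis. The investigator graded AEs for relatedness (not, unlikely, possibly, probably) and severity. Tabulated AEs were possibly or probably related. Follow-up was 9–11 days after last dose.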"}, "[3]": {"details": "Study 2, day 1, geometric mean ratio"}, "[4]": {"details": "Study 2, day 7, 6 mg/kg 2 min iv injection once daily, plasma, arithmetic mean (SD), n = 12, SD"}, "[5]": {"details": "Study 2, day 7, geometric mean ratio"}, "[6]": {"details": "both, human, plasma, iv, 4 mg/kg, Study 2, day 1, 4 mg/kg 2 min iv injection, plasma, arithmetic mean (SD), n = 8, SD"}, "[7]": {"details": "both, human, plasma, iv, 4 mg/kg, Study 2, day 7, 4 mg/kg 2 min iv injection once daily, plasma, arithmetic mean (SD), n = 8, SD"}, "[8]": {"details": "both, human, plasma, iv, 4 mg/kg, SD"}, "[9]": {"details": "Study 2, 4 mg/kg 2 min iv injection once daily for 7 days, n = 8"}, "[10]": {"details": "Study 2, 6 mg/kg 2 min iv injection once daily for 7 days, n = 12"}}}
{"compound": "CCCCCCCCCC(=O)N[C@@H](Cc1c[nH]c2ccccc12)C(=O)N[C@H](CC(N)=O)C(=O)N[C@@H](CC(=O)O)C(=O)N[C@@H]1C(=O)NCC(=O)N[C@@H](CCCN)C(=O)N[C@@H](CC(=O)O)C(=O)N[C@H](C)C(=O)N[C@@H](CC(=O)O)C(=O)NCC(=O)N[C@H](CO)C(=O)N[C@@H]([C@H](C)CC(=O)O)C(=O)N[C@@H](CC(=O)c2ccccc2N)C(=O)O[C@@H]1C", "note": "[daptomycin]", "values": [{"measurement": "steady-state concentrations achieved by", "setting": "[1]; Study 2, both treatment groups (6 mg/kg and 4 mg/kg), 2 min iv injection once daily, data not shown", "result": "third daily dose"}, {"measurement": "AUC0–∞", "setting": "[1]; Study 2, day 1, 6 mg/kg 2 min iv injection, healthy adult volunteers, plasma, HPLC, non-compartmental, arithmetic mean (SD), n = 12, SD", "result": "690.37 (68.83) mg·h/L"}, {"measurement": "CL", "setting": "[1]; Study 2, day 1, 6 mg/kg 2 min iv injection, plasma, arithmetic mean (SD), n = 12, SD", "result": "0.0088 (0.0009) L/h/kg"}, {"measurement": "Ratio of 6 mg/kg:4 mg/kg daptomycin (95% CI), AUC0–tau (dose-normalized)", "setting": "[1]; [3]", "result": "1.02 (0.87–1.2)"}, {"measurement": "Ratio of 6 mg/kg:4 mg/kg daptomycin (95% CI), Ae0–tau (dose-normalized), cumulative amount of unchanged daptomycin excreted in urine", "setting": "[1]; [3]", "result": "0.95 (0.72–1.25)"}, {"measurement": "Ratio of 6 mg/kg:4 mg/kg daptomycin (95% CI), CL", "setting": "[1]; [3]", "result": "1.00 (0.85–1.18)"}, {"measurement": "Ratio of 6 mg/kg:4 mg/kg daptomycin (95% CI), Cmax (dose-normalized)", "setting": "[1]; [3]", "result": "1.14 (0.97–1.3)"}, {"measurement": "V", "setting": "[1]; [4]", "result": "0.107 (0.011) L/kg"}, {"measurement": "t1/2", "setting": "[1]; [4]", "result": "8.65 (0.63) h"}, {"measurement": "Ratio of 6 mg/kg:4 mg/kg daptomycin (95% CI), AUC0–tau (dose-normalized)", "setting": "[1]; [5]", "result": "0.99 (0.87–1.12)"}, {"measurement": "Ratio of 6 mg/kg:4 mg/kg daptomycin (95% CI), Ae0–tau (dose-normalized), cumulative amount of unchanged daptomycin excreted in urine", "setting": "[1]; [5]", "result": "0.88 (0.69–1.11)"}, {"measurement": "Ratio of 6 mg/kg:4 mg/kg daptomycin (95% CI), CL", "setting": "[1]; [5]", "result": "1.01 (0.9–1.15)"}, {"measurement": "Ratio of 6 mg/kg:4 mg/kg daptomycin (95% CI), Cmax (dose-normalized)", "setting": "[1]; [5]", "result": "0.97 (0.82–1.16)"}, {"measurement": "clearance", "setting": "[1]; [6]", "result": 0.15, "unit": "mL/min/kg"}, {"measurement": "clearance", "setting": "[1]; [7]", "result": 0.143, "unit": "mL/min/kg"}, {"measurement": "Cmax", "setting": "[1]; both, human, plasma, iv, 4 mg/kg, Study 2, day 1, 4 mg/kg 2 min iv injection, plasma, HPLC, arithmetic mean (SD), n = 8, SD", "result": 56.8, "unit": "µg/mL"}, {"measurement": "Cmax", "setting": "[1]; both, human, plasma, iv, 4 mg/kg, Study 2, day 7, 4 mg/kg 2 min iv injection once daily, plasma, HPLC, arithmetic mean (SD), n = 8, SD", "result": 62.8, "unit": "µg/mL"}, {"measurement": "Tmax", "setting": "[1]; both, human, plasma, iv, 4 mg/kg, Study 2, day 1, 4 mg/kg 2 min iv injection, plasma, n = 8", "result": 8.4, "unit": "min"}, {"measurement": "Tmax", "setting": "[1]; both, human, plasma, iv, 4 mg/kg, Study 2, day 7, 4 mg/kg 2 min iv injection once daily, plasma, n = 8", "result": 15, "unit": "min"}, {"measurement": "Vd", "setting": "[1]; [6]", "result": 0.116, "unit": "L/kg"}, {"measurement": "Vd", "setting": "[1]; [7]", "result": 0.109, "unit": "L/kg"}, {"measurement": "half-life", "setting": "[1]; both, human, plasma, iv, 4 mg/kg, t1/2, Study 2, day 1, 4 mg/kg 2 min iv injection, plasma, arithmetic mean (SD), n = 8, SD", "result": 545, "unit": "min"}, {"measurement": "half-life", "setting": "[1]; both, human, plasma, iv, 4 mg/kg, t1/2, Study 2, day 7, 4 mg/kg 2 min iv injection once daily, plasma, arithmetic mean (SD), n = 8, SD", "result": 536, "unit": "min"}, {"measurement": "AUC(0-inf)", "setting": "[1]; [8]", "result": 468, "unit": "µg·h/mL"}, {"measurement": "AUC(0-t)", "setting": "[1]; [8]", "result": 475, "unit": "µg·h/mL"}, {"measurement": "clearance", "setting": "[1]; both, human, plasma, iv, 6 mg/kg, Study 2, day 7, 6 mg/kg 2 min iv injection once daily, plasma, arithmetic mean (SD), n = 12, SD", "result": 0.145, "unit": "mL/min/kg"}, {"measurement": "Cmax", "setting": "[1]; both, human, plasma, iv, 6 mg/kg, Study 2, day 1, 6 mg/kg 2 min iv injection, plasma, HPLC, arithmetic mean (SD), n = 12, SD", "result": 97.5, "unit": "µg/mL"}, {"measurement": "Cmax", "setting": "[1]; both, human, plasma, iv, 6 mg/kg, Study 2, day 7, 6 mg/kg 2 min iv injection once daily, plasma, HPLC, arithmetic mean (SD), n = 12, SD", "result": 91.8, "unit": "µg/mL"}, {"measurement": "Tmax", "setting": "[1]; both, human, plasma, iv, 6 mg/kg, Study 2, day 1, 6 mg/kg 2 min iv injection, plasma, n = 12", "result": 1.8, "unit": "min"}, {"measurement": "Tmax", "setting": "[1]; both, human, plasma, iv, 6 mg/kg, Study 2, day 7, 6 mg/kg 2 min iv injection once daily, plasma, n = 12", "result": 15, "unit": "min"}, {"measurement": "Vd", "setting": "[1]; both, human, plasma, iv, 6 mg/kg, Study 2, day 1, 6 mg/kg 2 min iv injection, plasma, arithmetic mean (SD), n = 12, SD", "result": 0.106, "unit": "L/kg"}, {"measurement": "half-life", "setting": "[1]; both, human, plasma, iv, 6 mg/kg, t1/2, Study 2, day 1, 6 mg/kg 2 min iv injection, plasma, arithmetic mean (SD), n = 12, SD", "result": 506, "unit": "min"}, {"measurement": "AUC(0-t)", "setting": "[1]; both, human, plasma, iv, 6 mg/kg, SD", "result": 701, "unit": "µg·h/mL"}, {"measurement": "dose excreted", "setting": "[1]; both, human, iv, 4 mg/kg, SD", "result": 54.3, "unit": "%"}, {"measurement": "dose excreted", "setting": "[1]; both, human, iv, 6 mg/kg, SD", "result": 56.7, "unit": "%"}, {"measurement": "Subjects with at least one adverse event possibly or probably related to study drug: Any adverse event", "setting": "[2]; [9]", "result": "2 (25) n (%)"}, {"measurement": "Subjects with related adverse event: Gastrointestinal disorders", "setting": "[2]; [9]", "result": "1 (13) n (%)"}, {"measurement": "Subjects with related adverse event: Infections and infestations", "setting": "[2]; [9]", "result": "0 n (%)"}, {"measurement": "Subjects with related adverse event: Nervous system disorders", "setting": "[2]; [9]", "result": "1 (13) n (%)"}, {"measurement": "Subjects with related adverse event: dizziness", "setting": "[2]; [9]", "result": "0 n (%)"}, {"measurement": "Subjects with related adverse event: dizziness postural", "setting": "[2]; [9]", "result": "0 n (%)"}, {"measurement": "Subjects with related adverse event: flatulence", "setting": "[2]; [9]", "result": "1 (13) n (%)"}, {"measurement": "Subjects with related adverse event: headache", "setting": "[2]; [9]", "result": "0 n (%)"}, {"measurement": "Subjects with related adverse event: lethargy", "setting": "[2]; [9]", "result": "1 (13) n (%)"}, {"measurement": "Subjects with related adverse event: nausea", "setting": "[2]; [9]", "result": "0 n (%)"}, {"measurement": "Subjects with related adverse event: pain in extremity", "setting": "[2]; [9]", "result": "1 (13) n (%)"}, {"measurement": "Subjects with related adverse event: paraesthesia", "setting": "[2]; [9]", "result": "0 n (%)"}, {"measurement": "Subjects with related adverse event: upper respiratory tract infection", "setting": "[2]; [9]", "result": "0 n (%)"}, {"measurement": "subjects with erythema (local injection-site reaction)", "setting": "[2]; [9]", "result": "five subjects"}, {"measurement": "Subjects with at least one adverse event possibly or probably related to study drug: Any adverse event", "setting": "[2]; [10]", "result": "3 (25) n (%)"}, {"measurement": "Subjects with related adverse event: Gastrointestinal disorders", "setting": "[2]; [10]", "result": "0 n (%)"}]}
